The EternaBench riboswitch data

Tested on: MS2 coat protein
Experiment: apparent Kd, MS2 coat protein; higher = weaker binding; RNA-MaP array; FMN 200 µM where present
Method in brief: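 Stalled E. coli RNA polymerase produced the designs on Illumina sequencing-chip clusters. SNAP-549-labelled MS2 coat protein was added from 0.7 or 1.5 nM, doubling to 3 µM, without and then with constant ligand, in 100 mM Tris-HCl pH 7.5, 80 mM KCl, 4 mM MgCl2, BSA, DTT, yeast tRNA and Tween-20. The apparent Kd is the median of filtered per-cluster fits of green signal normalised to red-channel RNA signal and control-cluster median Fmax.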

[1] = designed as: OFF switch for flavin mononucleotide, no ligand
[2] = ligand present: flavin mononucleotide, designed as: OFF switch for flavin mononucleotide
[3] = designed as: ON switch for flavin mononucleotide, no ligand
[4] = ligand present: flavin mononucleotide, designed as: ON switch for flavin mononucleotide

| Sequence | apparent Kd [1] | apparent Kd [2] | apparent Kd [3] | apparent Kd [4] |
| --- | --- | --- | --- | --- |
| UGUCGGAGCAGAGGAUAUUACAUGAGGAUCACCCAUGUAUGAACAAAUAGCUGGAAACAGCAAUGUAAGAAGGCUGCUCCGACA | 5.82 nM | 7.45 nM | – | – |
| AAAACGCGGGAGAAGGCCACUUACCGUUACAUGGACGUGAGAAAUAAAUGGAGGAUAUCCCUACAUGAGGAUCACCCAUGUAAU | – | – | 412 nM | 103 nM |
| UAUUUAAUCAUAGGAUAUAGUGUGUAAUUUGGACUAGAAGGAUGAAACAUGAGGAUCACCCAUGUGGUAAAUGGGAUACAUUCC | – | – | 73.5 nM | 94.5 nM |
| ACAUGACAUGAGGAUCACCCAUGUGAGGAUAUGCGAAAAAAAAAAAAAAAAAAAAUUGGCAGAAGGCACAAAAU | 167 nM | 180 nM | – | – |
| CACAAGAAAGUCGAAGGUUGAAGUAGAAGGUCUACAACAUGACAUGAGGAUCACCCAUGUGCUAAGAAGGAUAUGCUUUAAUCG | 8.71 nM | 7.12 nM | – | – |
| ACCGAACAUGAGGAUCACCCAUGUGAGGAUAUAGACGCGUAUUUAACGCGUAACAAAACUAGAAGGCACUGGGC | 27.2 nM | 16.1 nM | – | – |
| AGCUACGUUUCGUAGCAGCUAGGUGAGGAUAUCCACUCAACAUGAGGAUCACCCAUGUAAACAUGGGAGAAGGCGCCUAGAAAG | – | – | 63.4 nM | 9.63 nM |
| CACAACCAGGGAGGAUAUACAUGAGGAUCACCCAUGUUCGGCUCCCAUGCAGGAUGCCGUCCCGUGUAGAAGGCCCAGCGAUAG | 9.91 nM | 32.2 nM | – | – |
| AAUGGUGGAGGAUAUACAUGAGGAUCACCCAUGUAAAUCACACAUGUGGUCAACGCAUGUAGAAGGCCACUAAA | 62.5 nM | 104 nM | – | – |
| CUAUACAUAUCAGGAUAUCUAUUUCCUACAUGAGGAUCACCCAUGUAGAGGAUCACCCAUGUAAAGGAGAAGGGAUAUGUAUAG | – | – | 105 nM | 20.9 nM |
| CAGAGACAAGCAGGAUAUCGACACAUGAGGAUCACCCAUGUUCGUAGGAACCUGGGUCAAGUCUGCGAGAAGGGCUCGUCAGUA | 151 nM | 159 nM | – | – |
| CCCGCCCGUCGAGGAUAUAUUAUAUGACAACAAACACAUACAUGAGGAUCACCCAUGUCCCAUGUAUAGAAGGCGACCUGCGUC | – | – | 74.8 nM | 98.2 nM |
| AACCUAAAACAGAAGGCCAAAUACAUGAGGAUCACCCAUGUCGAAUCAUGGAGGAUAUGUUGUUAUUUACUCGCAGAUGAGUGC | – | – | 77.6 nM | 8.18 nM |
| CAUUUGUGAGGAUAUCAGGUGUGCUAGCGUACUGGUACAUCUGAGAAGGCACAUGAGGAUCACCCAUGUUCCUU | 12.8 nM | 30 nM | – | – |
| GCCAACUCAUGAGGAUAUGGCACCUUAUUGGUGCCAGAAGGCGUGUCUAUUGACAUGAGGAUCACCCAUGUAUUAUAGUUGGCA | – | – | 678 nM | 105 nM |
| UGGCUACAUGAGGAUCACCCAUGUCAGGAUAUGCCGUUAAAUUAACAUCAACGUACGGGUAGAAGGGACUGCGU | 24.3 nM | 23 nM | – | – |
| GCCUCAGAAUUAAUUGUGAGAAGCAGAAGGCUAUAUCUUAUGUUAAACAUGAGGAUCACCCAUGUAGAGGAUAUGCUAUUACAG | 7.68 nM | 17.7 nM | – | – |
| CGUUGGUUAGGAUAUAGCCUCCUGGUGGGAAGGCCGGGUGGCUAGAAGGAACAUGAGGAUCACCCAUGUAUGGA | 62.6 nM | 33.3 nM | – | – |
| UAUGUGUCAGGAUAUUAGUAGUAUAUAGAUAUAUAUAUUACUGAGAAGGGACAUGAGGAUCACCCAUGUACCUU | 16.5 nM | 19.1 nM | – | – |
| GGUCCACAUGAGGAUCACCCAUGUUAGGAUAUCUCGCCCGAGUCCAUAUGGGCCGGGCAGAGAAGGAAUGUGAA | 21 nM | 22.6 nM | – | – |
| UCGCUGCGAGGAUAUACAUGAGGAUCACCCAUGUACGGGUCCGGGUCUUCGUCCAUUGGUAGAAGGCGCAGUGA | 23.1 nM | 204 nM | – | – |
| GUGGCCCAGGCACAGGAUAUGUUUCUCGUAACAUGAGGAUCACCCAUGUGCCUAUGAGAUUGUUUGCAGAAGGGUGCACGCCACG | – | – | 449 nM | 24 nM |
| UUUUUGUGAGGAUAUCAGUAGUAGAACAAUAGUACUACUACUGAGAAGGUACAUGAGGAUCACCCAUGUUCCUC | 19.4 nM | 23.7 nM | – | – |
